Calls of active or inactive are those of the source. The calls are words filed in the database; no cut-off is given here.
Key:
U-251 [1] = assay: Antiinvasive activity in human U251 cells assessed as velocity of invasion at 5 uM measured up to 20 hrs by matrigel assay (reference value: 1151 to 1710 micrometer/hr); type: functional
[2] = target: T1, Dual specificity tyrosine-phosphorylation-regulated kinase 1A (Homo sapiens, UniProt Q13627); assay: Binding affinity to DYRK1A in human U251 […] preincubated for 1 hr followed by incubation at 54 degreeC for 3 mins by isothermal dose-response fingerprint assay
How it was run: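 Isothermal dose-response fingerprint: intact U251 cells were treated for 1 h across 0–20 µM, then heated at 54 °C. The soluble fraction was extracted with aqueous buffer and DYRK1A was detected by Western blot. Results are mean ± SEM of 2 independent experiments.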

[3] = Antimigratory activity in patient-derived RN1 cells assessed as velocity of migration at 1 uM measured up to 20 hrs by wound scratch assay (reference value: 937 to 1174 micrometer/hr); type: functional, Homo sapiens
How it was run: (§1)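 Wound-healing migration assay: cell movement across the wound is measured as velocity (µm/h). Compounds were tested at 0, 1.0, 5.0 and 10.0 µM. Values are mean ± SEM of 3 independent experiments.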

A 172 [4] = assay: Antimigratory activity in human A172 cells at 5 uM measured up to 20 hrs by wound scratch assay; type: functional; details: A 172, 20 h; how it was run: as §1
A 172 [5] = assay: Antimigratory activity in human A172 cells assessed as velocity of migration at 10 uM measured up to 20 hrs by wound scratch assay (reference value: 2650 to 3123 micrometer/hr); type: functional; how it was run: as §1
U-251 [6] = assay: Antimigratory activity in human U251 cells assessed as velocity of migration at 1 uM measured up to 20 hrs by wound scratch assay (reference value: 2159 to 2653 micrometer/hr); type: functional; how it was run: as §1
A 172 [7] = assay: Antiinvasive activity in human A172 cells assessed as velocity of invasion at 10 uM measured up to 20 hrs by matrigel assay (reference value: 2659 to 3047 micrometer/hr); type: functional
A 172 [8] = assay: Antimigratory activity in human A172 cells assessed as velocity of migration at 5 uM measured up to 20 hrs by wound scratch assay (reference value: 2650 to 3123 micrometer/hr); type: functional; how it was run: as §1
[9] = Cytotoxicity against patient-derived SJH1 cells assessed as reduction in cell viability after 3 days by Alamar blue assay; type: functional, cell-based; details: Homo sapiens, SJH1, 72 h
How it was run: (§2)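 The patient-derived glioblastoma lines were grown as stem cells under defined conditions to keep the phenotype and genotype of the resected tumours. Viability after treatment was read with Alamar blue.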

RN1 = assay: (§3) Anticlonogenic activity against patient-derived RN1 cells after 10 to 12 days by toluidine blue staining based assay; type: functional, cell-based; details: Homo sapiens
How it was run: (§4)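 Cells were exposed to compound for 10 days, then colonies were fixed, stained with Toluidine Blue and counted. […] Values are mean ± SEM of 3 independent experiments, each in duplicate, with one-way ANOVA and Dunnett's test against vehicle.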

[10] = as §3; type: functional, cell-based, Homo sapiens; how it was run: as §4
Homo sapiens = species: Homo sapiens; assay: Inhibition of tubulin (unknown origin) polymerization
[11] = target: T1, Dual specificity tyrosine-phosphorylation-regulated kinase 1A; assay: Inhibition of DYRK1A in human U251 cell lysate assessed as EGF induced EGFR degradation at 2.5 uM by measuring basal EGFR half life in presence of cycloheximide by Western blot analysis (reference value: 25.6 +/- 7.6 min)
How it was run: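 U251 cells were pretreated with 2.5 µM compound or DMSO for 4 h, then given cycloheximide (30 µg/mL, 1 h). EGF (100 ng/mL) was added for 0–120 min. EGFR was detected by Western blot, normalized to β-actin and expressed as % of 0 min. Half-life came from non-linear regression, as mean ± SEM of 3 independent experiments.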

[12] = Cytotoxicity against patient-derived RN1 cells assessed as reduction in cell viability after 3 days by Alamar blue assay; type: functional, cell-based; details: Homo sapiens, RN1, 72 h; how it was run: as §2
[13] = Cytotoxicity against patient-derived WK1 cells assessed as reduction in cell viability after 5 days by Alamar blue assay; type: functional, cell-based; details: Homo sapiens, WK1, 120 h; how it was run: as §2
U-251 [14] = assay: Antiinvasive activity in human U251 cells measured up to 20 hrs by matrigel assay; type: functional, cell-based
U-251 [15] = assay: Antiinvasive activity in human U251 cells assessed as velocity of invasion at 10 uM measured up to 20 hrs by matrigel assay (reference value: 1151 to 1710 micrometer/hr); type: functional
U-251 [16] = assay: Antimigratory activity in human U251 cells assessed as velocity of migration at 5 uM measured up to 20 hrs by wound scratch assay (reference value: 2159 to 2653 micrometer/hr); type: functional; how it was run: as §1
[17] = target: Dual specificity tyrosine-phosphorylation-regulated kinase 1B (Homo sapiens, UniProt Q9Y463); assay: Stabilization of DYRK1B in human U251 cell lysate at 10 uM preincubated for 1 hr followed by incubation at 40 to 70 degreeC for 3 mins by cellular thermal shift assay
Chain of Dual specificity tyrosine-phosphorylation-regulated kinase 1B (Q9Y463 whole entry, looked up): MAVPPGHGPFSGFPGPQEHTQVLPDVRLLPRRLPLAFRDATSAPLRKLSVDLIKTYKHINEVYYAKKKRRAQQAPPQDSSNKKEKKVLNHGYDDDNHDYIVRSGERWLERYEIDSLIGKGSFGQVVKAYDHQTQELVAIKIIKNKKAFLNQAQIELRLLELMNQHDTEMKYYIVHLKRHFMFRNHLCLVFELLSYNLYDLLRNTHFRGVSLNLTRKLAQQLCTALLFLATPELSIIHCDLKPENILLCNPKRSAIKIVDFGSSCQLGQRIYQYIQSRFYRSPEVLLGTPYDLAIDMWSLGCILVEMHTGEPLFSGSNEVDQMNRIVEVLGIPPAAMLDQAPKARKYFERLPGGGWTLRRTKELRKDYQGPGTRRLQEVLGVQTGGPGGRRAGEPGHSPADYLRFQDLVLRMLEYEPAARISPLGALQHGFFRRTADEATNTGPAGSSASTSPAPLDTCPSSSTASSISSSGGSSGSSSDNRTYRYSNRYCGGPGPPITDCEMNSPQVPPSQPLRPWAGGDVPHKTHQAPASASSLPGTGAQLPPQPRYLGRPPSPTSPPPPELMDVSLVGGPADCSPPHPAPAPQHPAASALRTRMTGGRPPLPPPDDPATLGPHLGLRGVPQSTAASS

U-251 [18] = assay: Antimigratory activity in human U251 cells at 5 uM measured up to 20 hrs by wound scratch assay; type: functional; details: U-251, 20 h; how it was run: as §1
[19] = target: T2, Dual specificity protein kinase CLK1 (Homo sapiens, UniProt P49759); assay: Inhibition of CLK1 (unknown origin) using KKGRSRSRSRSRSR as substrate after 40 mins in presence of [gamma-33P]ATP by microbeta scintillation counting
How it was run: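 CLK1 was assayed with RS peptide substrate at 100 µM ATP.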
Target sequence in this assay (P49759 whole entry): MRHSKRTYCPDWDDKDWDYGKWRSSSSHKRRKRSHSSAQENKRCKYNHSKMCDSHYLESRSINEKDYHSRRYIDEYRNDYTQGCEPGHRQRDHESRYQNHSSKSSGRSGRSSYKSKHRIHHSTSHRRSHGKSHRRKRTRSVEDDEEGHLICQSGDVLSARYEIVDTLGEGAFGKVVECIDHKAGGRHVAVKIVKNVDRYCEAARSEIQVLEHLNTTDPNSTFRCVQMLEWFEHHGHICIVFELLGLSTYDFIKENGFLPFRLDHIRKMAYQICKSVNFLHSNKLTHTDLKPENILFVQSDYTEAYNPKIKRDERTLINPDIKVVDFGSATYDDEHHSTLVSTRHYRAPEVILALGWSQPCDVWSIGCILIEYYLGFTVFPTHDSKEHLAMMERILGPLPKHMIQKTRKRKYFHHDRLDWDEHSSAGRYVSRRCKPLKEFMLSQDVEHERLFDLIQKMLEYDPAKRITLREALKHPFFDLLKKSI

U-251 [20] = assay: Anticlonogenic activity against human U251 cells after 10 to 12 days by toluidine blue staining based assay; type: functional, cell-based; how it was run: as §4
A 172 [21] = assay: Antiinvasive activity in human A172 cells assessed as velocity of invasion at 1 uM measured up to 20 hrs by matrigel assay (reference value: 2659 to 3047 micrometer/hr); type: functional
[22] = target: T2, Dual specificity protein kinase CLK1; assay: Stabilization of CLK1 in human U251 cell lysate at 10 uM preincubated for 1 hr followed by incubation at 40 to 70 degreeC for 3 mins by cellular thermal shift assay
Target sequence in this assay (P49759 whole entry, looked up): as the sequence (P49759 whole entry) above

[23] = Cytotoxicity against patient-derived JK2 cells assessed as reduction in cell viability after 3 days by Alamar blue assay; type: functional, cell-based; details: Homo sapiens, JK2, 72 h; how it was run: as §2
[24] = Antimigratory activity in patient-derived RN1 cells assessed as velocity of migration at 10 uM measured up to 20 hrs by wound scratch assay (reference value: 937 to 1174 micrometer/hr); type: functional, Homo sapiens; how it was run: as §1
A 172 [25] = assay: Antimigratory activity in human A172 cells assessed as velocity of migration at 1 uM measured up to 20 hrs by wound scratch assay (reference value: 2650 to 3123 micrometer/hr); type: functional; how it was run: as §1

Nc1ccc(-c2cnc3[nH]cc(-c4ccc(O)cc4)c3c2)cc1
Activity (U-251 [1]): 234 um/hr | IC50 [2]: 0.711 µM | Activity [3]: 355 um/hr | inhibition at 5 µM (A 172 [4]): > 75% | Activity (A 172 [5]): 131 um/hr | Activity (U-251 [6]): 1247 um/hr | Activity (A 172 [7]): 714 um/hr | Activity (A 172 [8]): 728 um/hr | EC50 [9]: 3.2 µM | Activity (RN1): Dose-dependent effect | EC50 [10]: 0.8 µM | inhibition (Homo sapiens): inactive | T1/2 [11]: 11.3 min | EC50 [12]: 1.1 µM | EC50 [13]: 0.9 µM | inhibition (U-251 [14]): Dose-dependent effect | Activity (U-251 [15]): -149 um/hr | Activity (U-251 [16]): 127 um/hr | Activity [17]: Active | inhibition at 5 µM (U-251 [18]): > 75% | IC50 [19]: 0.034 µM | EC50 (U-251 [20]): 0.18 µM | Activity (A 172 [21]): 2675 um/hr | Activity [22]: Active | EC50 [23]: 8 µM | Activity [24]: 208 um/hr | Activity (A 172 [25]): 2828 um/hr

Source: ChEMBL document CHEMBL4007420, “Structural Optimization and Pharmacological Evaluation of Inhibitors Targeting Dual-Specificity Tyrosine Phosphorylation-Regulated Kinases (DYRK) and CDC-like kinases (CLK) in Glioblastoma” (J Med Chem, 2017)
